Reference: ChEMBL document CHEMBL1127811, “Inhibitors of cholesterol biosynthesis. 2. Hypocholesterolemic and antioxidant activities of benzopyran and tetrahydronaphthalene analogues of the tocotrienols” (J Med Chem, 1994)
“And” between values parts separate entries of the source, which are not always exact repeats. Equal entries are not always repeated.

How the values were obtained:
Gallus gallus [1] = organism: Gallus gallus; test: (§1) Hypocholesterolemic activity in 6-week old male mormocholesterolemic chickens using experiment 4; format: functional
Outline: (§2)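 Male chickens, 6 weeks old. Test compound mixed at 50 ppm into a corn-soybean control diet; controls get the diet alone. After the feeding period, birds are fasted 36 h and refed 48 h before sacrifice. Serum total, LDL and HDL cholesterol (mg/100 mL) and triglycerides measured; expressed as mean ± SD and percent of control, n = 6–12 per group.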

Gallus gallus [2] = organism: Gallus gallus; test: Ratio of HDL/total cholesterol value; format: functional
Outline: (§3)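 Six-week-old male chickens fed corn-soybean control diet with test compound at 50 ppm. Birds fasted 36 h, then refed 48 h before sacrifice. Serum total, LDL and HDL cholesterol and triglycerides measured (mg/100 mL), HDL/total ratio computed. Means ± SD, n = 6–12 per group, also as % of control. Significance p < 0.01 within each study.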

HepG2 = test: In vitro inhibition of cholesterol biosynthesis in Hep G2 cells; format: functional, Homo sapiens; set-up: concentration or dose not given beside the values
Outline: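 HepG2 human hepatoma cells incubated 4 h with compound at 10 μM, DMSO vehicle controls. Mean % inhibition vs controls, SD ≤ ±10%, n ≥ 8.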

Gallus gallus [3] = organism: Gallus gallus; test: (§4) Hypocholesterolemic activity in 6-week old male mormocholesterolemic chickens using experiment 1; format: functional; outline: as §3
[4] = Compound oxidation potential using cyclic voltametry; format: ADME
Gallus gallus [5] = organism: Gallus gallus; test: (§5) Hypocholesterolemic activity in 6-week old male mormocholesterolemic chickens using experiment 3; format: functional; outline: as §3
[6] = LDL oxidation assay as spectrophotometric determination of TBARS; format: functional
Outline: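 LDL (0.5 mg/mL protein stock) in saline/20 mM HEPES with drug in ethanol, oxidised by CuSO4 (4 × 10⁻⁴ M stock), 37 °C, 5 h, in duplicate. Stopped with EDTA; TCA/TBA added, boiled 30 min, A535 read. Malonaldehyde equivalents from tetramethoxypropane standard curve. IC50 = concentration inhibiting 50% TBARS vs ethanol controls.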

Gallus gallus [7] = organism: Gallus gallus; test: as §4; format: functional; outline: as §2; remark: listed apart in the source
Gallus gallus [8] = organism: Gallus gallus; test: as §5; format: functional; outline: as §2; remark: listed apart in the source
[9] = biological target: T1, 3-hydroxy-3-methylglutaryl-coenzyme A reductase (Homo sapiens) (UniProt P04035); test: In vitro suppression of HMG-CoA reductase (HMGR) in Hep G2 cells; format: cell-based; set-up: concentration or dose not given beside the values; conditions: HepG2, concentration not given here
T1 sequence (whole entry): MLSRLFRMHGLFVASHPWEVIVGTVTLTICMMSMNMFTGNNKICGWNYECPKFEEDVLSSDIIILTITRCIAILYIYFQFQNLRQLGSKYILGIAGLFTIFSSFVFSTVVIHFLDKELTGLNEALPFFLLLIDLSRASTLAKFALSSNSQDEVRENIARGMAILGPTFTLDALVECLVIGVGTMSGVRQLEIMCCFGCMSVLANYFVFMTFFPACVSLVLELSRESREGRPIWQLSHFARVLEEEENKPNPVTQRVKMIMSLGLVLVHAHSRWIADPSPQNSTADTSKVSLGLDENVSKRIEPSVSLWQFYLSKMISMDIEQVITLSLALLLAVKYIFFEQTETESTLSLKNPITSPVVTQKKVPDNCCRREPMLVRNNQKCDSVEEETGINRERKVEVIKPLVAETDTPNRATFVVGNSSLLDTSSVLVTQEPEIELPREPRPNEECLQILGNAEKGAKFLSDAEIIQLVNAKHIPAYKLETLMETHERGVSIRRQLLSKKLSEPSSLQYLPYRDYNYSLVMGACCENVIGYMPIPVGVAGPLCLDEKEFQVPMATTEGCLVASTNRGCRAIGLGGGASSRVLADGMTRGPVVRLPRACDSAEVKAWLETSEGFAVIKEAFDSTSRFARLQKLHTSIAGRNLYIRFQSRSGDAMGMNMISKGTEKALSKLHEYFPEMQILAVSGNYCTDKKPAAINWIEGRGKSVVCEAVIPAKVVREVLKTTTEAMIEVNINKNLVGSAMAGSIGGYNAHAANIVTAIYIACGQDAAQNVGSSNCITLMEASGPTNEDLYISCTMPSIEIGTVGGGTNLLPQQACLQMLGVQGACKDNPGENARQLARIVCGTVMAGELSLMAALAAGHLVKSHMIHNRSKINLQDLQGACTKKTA
Outline: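 HepG2 cells treated 4 h with compound at 10 μM, DMSO vehicle controls. HMG-CoA reductase activity assayed in microsomal fraction isolated at end of incubation. Mean % suppression vs controls, SD ≤ ±10%, n ≥ 8.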

Gallus gallus [10] = organism: Gallus gallus; test: as §1; format: functional; outline: as §3; remark: listed apart in the source
Gallus gallus [11] = organism: Gallus gallus; test: (§6) Hypocholesterolemic activity in 6-week old male mormocholesterolemic chickens using experiment 2; format: functional; outline: as §3
Gallus gallus [12] = organism: Gallus gallus; test: as §6; format: functional; outline: as §2; remark: listed apart in the source
[13] = Oxidation potential assay as cyclic voltametry; not electrochemically active within scan range; format: functional

Compound	Ratio (Gallus gallus [2])	Inhibition (HepG2) [%]	Potential [4]	inhibition [9] [%]	HDL cholesterol (Gallus gallus [11]) [mg 100ml-1]	Total cholesterol (Gallus gallus [11]) [mg 100ml-1]	Triglycerides (Gallus gallus [11]) [mg 100ml-1]	LDL cholesterol (Gallus gallus [12]) [mg 100ml-1]	other results
CC(C)=CCC/C(C)=C/CC/C(C)=C/CCC1(C)CCc2cc(O)c(C)c(C)c2O1 (stereo not drawn)	0.74 and 0.62 and 0.68	69	0.94	61	–	–	–	–	LDL cholesterol (Gallus gallus [1]): 33 mg 100ml-1; HDL cholesterol (Gallus gallus [3]): 89 mg 100ml-1; Total cholesterol (Gallus gallus [3]): 121 mg 100ml-1; Triglycerides (Gallus gallus [3]): 62 mg 100ml-1; HDL cholesterol (Gallus gallus [5]): 94 mg 100ml-1; Total cholesterol (Gallus gallus [5]): 151 mg 100ml-1; Triglycerides (Gallus gallus [5]): 83 mg 100ml-1; IC50 [6]: 1800 nM; LDL cholesterol (Gallus gallus [7]): 29 mg 100ml-1; LDL cholesterol (Gallus gallus [8]): 51 mg 100ml-1; HDL cholesterol (Gallus gallus [10]): 85 mg 100ml-1; Total cholesterol (Gallus gallus [10]): 125 mg 100ml-1; Triglycerides (Gallus gallus [10]): 57 mg 100ml-1
CC(C)=CCC/C(C)=C/CC/C(C)=C/CCC1(C)CCc2cc(O)ccc2C1 (stereo not drawn)	0.68	58	1.48	–	85	125	86	28	–
CC(C)=CCC/C(C)=C/CC/C(C)=C/CCC1(C)CCc2ccccc2O1 (stereo not drawn)	–	45	–	0	–	–	–	–	Potential [13]: Not electrochemically active
CC(C)=CCC/C(C)=C/CC/C(C)=C/CCC1CCc2cc(O)ccc2O1 (stereo not drawn)	0.73	71	–	–	86	118	81	23	–
